High-throughput results as filed in PubChem BioAssay.
MEKK3 PB1 HTS: MEKK3-MEK5 PB1 interaction, increase or decrease | Q99759 | actives 1.4% (n = 290,000) | binding response (% of control), % at 10 µM | AID 1529 | bead-based flow cytometry, Alexa488-MEK5 binding to MEKK3; actives lie on both sides; 0 = blocked by unlabeled MEK5, 100 = vehicle;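 active = binding response more than 3 SD above or below the average of its plate-row segment, actives on both sides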;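 note: Alexa488 bead fluorescence after subtracting the streptavidin-only scavenger bead signal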
MEKK2mut PB1 HTS: signal of MEK5 binding to mutant human MEKK2 PB1 domain | bead flow cytometry, Alexa488-MEK5 binding to MEKK2 mutant | percent response, % at 10 µM | actives 0.35% (n = 290,000); in the data active = percent response above about 24%, passing the limit was not always enough
UBC13 inh: human UBC13 polyubiquitination inhibition; P61088; UBC13 polyubiquitin chain formation, TR-FRET; inhibition, % at 20 µM; actives 0.47% (n = 330,000); AID 485273; in the data active = inhibition above about 45%, passing the limit was not always enough
Target sequence (P61088 whole entry, looked up): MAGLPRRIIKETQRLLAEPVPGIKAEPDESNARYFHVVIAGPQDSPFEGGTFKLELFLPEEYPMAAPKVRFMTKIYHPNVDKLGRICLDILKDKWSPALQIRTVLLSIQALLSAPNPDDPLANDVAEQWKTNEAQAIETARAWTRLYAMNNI
MEKK2wt PB1 HTS: raises or lowers MEK5 binding to wildtype human MEKK2 PB1 domain | Q9Y2U5 | bead flow cytometry, Alexa488-MEK5 binding to MEKK2 WT; actives lie on both sides | binding response (% of control), % at 10 µM | actives 1.1% (n = 290,000); in the data active = binding response below about 67% or above about 130%
UCH37 DUB inh: human UCH37 deubiquitinating enzyme inhibition. Q9Y5K5. AID 588478. purified proteasome/UCH37, Ub-AMC cleavage fluorescence. inhibition, % (no concentration beside the values). actives 0.33% (n = 330,000);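 active = mean inhibition over replicate wells above about 20%, limit read from the data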;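 note: 0% = compound-free wells with enzyme and 100% = wells lacking proteasome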
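Material: Human UCH37 enzyme supplied as purified proteasome complex | Schedule: 30 min preincubation with enzyme, 25 min cleavage at room temperature | Detection: AMC fluorescence 355/460 nm | Measure: % inhibition of Ub-AMC cleavage fluorescence | Controls: Wells without proteasome as full block, compound-free enzyme plus substrate as uninhibited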
Apaf1 inhib: human Apaf-1 inhibition. inhibition, % at 20 µM. actives 0.71% (n = 330,000). reconstituted apoptosome caspase-3 activity, DEVD-Rh110 fluorescence. O14727; active = inhibition of at least 40% at 20 µM;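 note: plate controls were DMSO wells for no effect and DEVD-CHO caspase inhibitor wells for full effect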
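System: reconstituted apoptosome with Apaf-1, cytochrome c, caspase-9, procaspase-3, dATP; Signal: Rh110 fluorescence intensity; Schedule: 30 min compound preincubation, 50 min activation, room temperature; Reagent: cytochrome c trigger plus (Z-DEVD)2-Rh110 caspase-3 substrate.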
Casp3 UBC13 ctr: counter-screen for UBC13 inhibitors: human caspase-3 inhibition. shares compounds with UBC13 inh. Recombinant caspase-3, Caspase-Glo 3/7 luminescence, 60 min. inhibition, % at 20 µM. actives 4% (n = 1,400). AID 488856;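 active = mean inhibition across replicates above about 26%, limit read from the data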;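 note: plate controls were DMSO with caspase-3 for no effect and DMSO wells lacking enzyme for full effect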
Target sequence (P42574 whole entry, looked up): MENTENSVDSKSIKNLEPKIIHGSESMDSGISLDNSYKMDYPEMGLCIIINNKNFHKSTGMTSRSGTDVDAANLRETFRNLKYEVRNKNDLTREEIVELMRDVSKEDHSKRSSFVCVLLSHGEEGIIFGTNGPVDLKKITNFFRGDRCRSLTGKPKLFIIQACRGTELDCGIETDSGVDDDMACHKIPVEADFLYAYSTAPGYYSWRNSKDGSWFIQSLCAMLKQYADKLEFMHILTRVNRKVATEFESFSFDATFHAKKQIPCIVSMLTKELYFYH
UBC13 conf: human UBC13 polyubiquitin inhibition, confirmed; inhibition, % at 10 µM; actives 68% (n = 1,400); UBC13 polyubiquitination, TR-FRET, biochemical; shares compounds with UBC13 inh; in the data active = inhibition above about 45%
Apaf-1 inh conf: confirmation of Apaf-1 inhibitors | shares compounds with Apaf1 inhib | reconstituted apoptosome, caspase-3 DEVD-Rh110 fluorescence | inhibition, % at 20 µM | actives 25% (n = 1,800);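 active = mean inhibition of at least 40% at 20 µM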;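 note: plate controls were DMSO wells for no effect and DEVD-CHO caspase inhibitor control wells for full effect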
Rh110 interf inh: Rh110 signal interference in Apaf-1 inhibitor counter-screen | shares compounds with Apaf1 inhib | 1,800 tested, under 10 active | AID 504615 | Rh110 fluorescence interference, quenched caspase reaction | activation (fluorescence interference), % at 20 µM;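 active = signal rise of 40% or more at 20 µM, treated as a fluorescence artifact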
Fluor interf inh: shows fluorescence interference in the Apaf-1 inhibitor assay format. shares compounds with Apaf1 inhib. fluorescence interference counterscreen, Apaf-1 assay format. IC50, µM. 460 tested, under 10 active. AID 588538; call rule not given here
An asterisk follows results filed as active; i = inactive; x = no result given. In the library only some 3% were active in any assay of this set; here they are far more common.

SMILES	MEKK3 PB1 HTS	MEKK2mut PB1 HTS	UBC13 inh	MEKK2wt PB1 HTS	UCH37 DUB inh	Apaf1 inhib	Apaf-1 inh conf	Rh110 interf inh	others
O=c1cc(C2CCNCC2)[nH][nH]1	100	2	0	101	1	58*	9	-6
COc1ccc(Cn2c(N)c(C(=O)NCc3ccco3)c3nc4ccccc4nc32)cc1OC	x	x	-22	x	-39	66*	25	11
O=C1C(Cc2cnc[nH]2)NC(=S)N1c1ccccc1 (stereo not given)	106	15	86*	108	-1	5	x	x	Casp3 UBC13 ctr=2;UBC13 conf=104*
COCCCNC(=O)c1c(NC(=O)c2ccco2)n(Cc2ccccc2)c2nc3ccccc3nc12	101	-7	20	83	-102	71*	-51	8	Fluor interf inh=>100
N/C(=N\[N+](=O)[O-])N1CCN(C(=O)Oc2ccccc2)CC1	104	4	-1	106	x	3	x	x
Clc1ccc(C(c2ccc(Cl)cc2)n2cc[n+](CC(OCc3ccc(Cl)cc3Cl)c3ccc(Cl)cc3Cl)c2)cc1 (stereo not given)	x	x	104*	x	10	89*	79*	8	Casp3 UBC13 ctr=-3;UBC13 conf=106*;Fluor interf inh=>100
CCCCCn1c(NC(=O)c2ccco2)c(C(=O)OCC)c2nc3ccccc3nc21	94	-6	-36	93	-145	92*	49*	9	Fluor interf inh=>100
Clc1ccc(COC(Cn2ccnc2)c2ccc(Cl)cc2Cl)cc1 (stereo not given)	82	6	50*	103	3	40	x	x	Casp3 UBC13 ctr=3;UBC13 conf=20
Nc1c(C(=O)NCC2CCCO2)c2nc3ccccc3nc2n1Cc1ccco1 (stereo not given)	95	-4	-27	92	i	32	x	x
COc1ccc(N2C(=O)CC(=O)NC2=O)cc1	104	1	6	106	3	0	x	x
O=c1[nH]c(O)c(C=NC2CCCCC2)c(=O)[nH]1	91	-13	6	93	3	-16	x	x
CCCCNC(=O)c1c(N)n(CCCOC)c2nc3ccccc3nc12	101	-2	3	99	i	90*	50*	1	Fluor interf inh=>100
CC(C)CNC(=O)c1c(N)n(Cc2ccc3c(c2)OCO3)c2nc3ccccc3nc12	102	-3	16	95	-225	96*	34	-2
CC(C)CCNC(=O)c1c(N)n(Cc2ccc3c(c2)OCO3)c2nc3ccccc3nc12	112	9	0	112	-355	90*	35	14
CCOC(=O)c1c(NS(=O)(=O)c2ccccc2)n(CCCOC)c2nc3ccccc3nc12	96	-2	-11	95	i	96*	76*	4	Fluor interf inh=>100
CCN(CCO)c1ccc(N=Cc2c(O)n(C)c(=S)[nH]c2=O)cc1	105	0	-252	97	4	51*	16	-7
O=C1C(=O)c2cccc3cccc1c23	83	-5	-6	88	3	8	x	x
CC1N=C(c2ccccc2)c2cc(Br)ccc2NC1=O (stereo not given)	103	3	12	103	3	-8	x	x
COc1ccc(/C=C/C2=CCN(C)CC2)cc1	94	-3	5	104	-3	-8	x	x
N#CC(C#N)=NNc1ccc(S(N)(=O)=O)cc1	101	-3	-2	95	15	-31	x	x
CCN(CC)c1ccc(N=Cc2c(O)n(-c3cc(OC)ccc3OC)c(=O)[nH]c2=O)cc1	87	-3	-31	92	1	48*	13	1
C=CCN1C(=O)/C(=C/c2cc(C)n(-c3cccnc3)c2C)C(=O)NC1=S	100	-2	x	86	5	x	x	x
Cn1c(O)c(C(=O)c2ccccc2F)c(=O)n(C)c1=O	102	-1	11	98	3	-10	x	x
c1ccc2c(c1)Sc1ccccc1N2CC1CN2CCC1CC2 (stereo not given)	95	6	43	108	-3	35	x	x
COc1ccc(P2(=O)Nc3ccccc3N2)cc1	103	3	-14	102	x	49*	21	8
SMILES	MEKK3 PB1 HTS	MEKK2mut PB1 HTS	UBC13 inh	MEKK2wt PB1 HTS	UCH37 DUB inh	Apaf1 inhib	Apaf-1 inh conf	Rh110 interf inh	others
Cc1ccc(/C=C2/C(=O)NC(=O)N(CC3CCCO3)C2=O)s1 (stereo not given)	105	-1	1	105	5	-17	x	x
COc1ccc(C(=O)C2CCCN(CCO)C2)c(C)c1 (stereo not given)	101	1	0	104	2	5	x	x
Cc1ccc2c(c1)C1CN(C)CCC1N2C(=O)CCCN1C(=O)c2cccc3cccc(c23)C1=O (stereo not given)	95	-3	89*	103	4	-14	x	x	Casp3 UBC13 ctr=-2;UBC13 conf=101*
COc1ccc(CCNCc2sccc2C)cc1OC	78	-16	-2	83	0	6	x	x
Cc1ccc(C[n+]2c(-c3ccc(C)cc3)cc(-c3ccc(C)cc3)cc2-c2ccc(C)cc2)cc1	x	x	29	x	-20	79*	37	7
CCCN1CCc2cccc3c2[C@H]1Cc1ccc(O)c(O)c1-3	103	6	-4	114	-3	53*	13	10
CN1C(=O)C(Cc2ccsc2)C(=O)N(C)C1=O	106	7	-39	102	2	13	x	x
CCCCn1c(=O)c(C(=O)Nc2ccccc2S(N)(=O)=O)c(O)c2ccccc21	102	5	53*	108	-6	11	x	x	Casp3 UBC13 ctr=-2;UBC13 conf=15
COCCCNC(=O)c1c(N)n(Cc2ccco2)c2nc3ccccc3nc12	90	-9	-27	91	i	27	x	x
COCCOC(=O)c1c(N)n(Cc2ccc(OC)cc2)c2nc3ccccc3nc12	107	5	-10	108	x	66*	21	9
COC(=O)C1=C(c2ccccc2)C[C@@H]2CC[C@H]1N2C(=O)N1CCC(C)CC1	105	5	6	108	4	5	x	x
